For data set [1], the target named is T1, Aurora kinase A (Homo sapiens) (UniProt O14965).
T1 sequence (whole entry): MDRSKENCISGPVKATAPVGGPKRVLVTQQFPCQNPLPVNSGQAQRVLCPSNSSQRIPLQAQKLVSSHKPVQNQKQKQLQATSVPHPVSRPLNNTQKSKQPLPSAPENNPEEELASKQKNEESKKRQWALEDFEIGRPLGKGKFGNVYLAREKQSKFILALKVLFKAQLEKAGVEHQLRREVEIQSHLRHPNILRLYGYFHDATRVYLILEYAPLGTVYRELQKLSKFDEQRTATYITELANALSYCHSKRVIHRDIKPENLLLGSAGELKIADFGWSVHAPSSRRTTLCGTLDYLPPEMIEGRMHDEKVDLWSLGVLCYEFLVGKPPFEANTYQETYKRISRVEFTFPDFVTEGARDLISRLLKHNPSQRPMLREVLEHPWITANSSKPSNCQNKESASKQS
Nature of the data set: Inhibition of Aurora A (unknown origin) using myelin protein as substrate assessed as ADP generation at 10 uM after 60 mins by ADP-glo assay relative to staurosporine. The procedure, abridged:
(§1)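 Aurora A and Aurora B activity read by ADP-Glo, measuring ADP formed from ATP during the kinase reaction. Compounds tested at 10 μM. Inhibition expressed as percentage relative to the staurosporine positive control.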
In general terms: ADP-Glo first removes unused ATP, then detects ADP through luciferase.

Data set [2] concerns the target T2, Aurora kinase B (Homo sapiens, UniProt Q96GD4). Nature of the data set: Inhibition of Aurora B (unknown origin) using myelin protein as substrate assessed as ADP generation at 10 uM after 60 mins by ADP-glo assay relative to staurosporine. The procedure, abridged: as §1
The target in data set [3] is T2, Aurora kinase B. Nature of the data set: Inhibition of Aurora B (unknown origin) using myelin protein as substrate assessed as ADP generation after 60 mins by ADP-glo assay.
Another data set concerns PC-3. In words: Antitumor activity against human PC3 cells xenografted in nu/nu BALB/c mouse assessed as tumor growth inhibition at 50 mg/kg, po administered qd for 16 days relative to control. The data set is classed as functional, organism-based. The procedure, abridged:
(§2)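 PC-3 prostate tumours grown as xenografts in nude mice. Dosed orally at 50 mg/kg once daily for 16 days; vehicle was 10% dimethylacetamide plus 10% Tween 80 in water. Tumour volume measured every two or three days, tumours weighed after harvest on day 16, and body weight followed throughout. Treated groups compared with vehicle by Student's t-test.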
In general terms: In xenograft studies the graft and the host belong to different species.

Another data set relates to Mus musculus. In words: Toxicity in nu/nu BALB/c mouse xenografted with human PC3 cells assessed as loss in body weight at 50 mg/kg, po administered qd for 16 days measured during compound dosing. The data set is classed as organism-based, PC-3. To be noted: in vivo, 384 h. The procedure, abridged: as §2
For the next data set, the system named is ACHN. Nature of the data set: Cytotoxicity against human ACHN cells assessed as reduction in cell growth after 48 hrs by SRB assay. The data set is classed as functional. (Sulforhodamine B stains cellular protein and so reports cell mass.)
The subject of the next data set is NCI-H23. Nature of the data set: Cytotoxicity against human NCI-H23 cells assessed as reduction in cell growth after 48 hrs by SRB assay. The data set is classed as functional. The note with it: NCI-H23, 48 h.
Data set [4] can be described thus: Cytotoxicity against human NUGC3 cells assessed as reduction in cell growth after 48 hrs by SRB assay. The data set is classed as functional. The note with it: NUGC-3, 48 h.
Data set [5] in a line: Cytotoxicity against human HCT15 cells assessed as reduction in cell growth after 48 hrs by SRB assay. The class given is functional. To be noted: HCT-15, 48 h.
Data set [6] can be described thus: Cytotoxicity against human PC3 cells assessed as reduction in cell growth after 48 hrs by SRB assay. The data set is classed as functional. The note with it: PC-3, 48 h.
The next data set has as its system MDA-MB-231. In words: Cytotoxicity against human MDA-MB-231 cells assessed as reduction in cell growth after 48 hrs by SRB assay. To be noted: MDA-MB-231, 48 h. The class given is functional.

pIC50: −log10 of the molar value. Activity calls are given as the source filed them. No cut-off for these calls is given here.

T2 sequence (Q96GD4 whole entry): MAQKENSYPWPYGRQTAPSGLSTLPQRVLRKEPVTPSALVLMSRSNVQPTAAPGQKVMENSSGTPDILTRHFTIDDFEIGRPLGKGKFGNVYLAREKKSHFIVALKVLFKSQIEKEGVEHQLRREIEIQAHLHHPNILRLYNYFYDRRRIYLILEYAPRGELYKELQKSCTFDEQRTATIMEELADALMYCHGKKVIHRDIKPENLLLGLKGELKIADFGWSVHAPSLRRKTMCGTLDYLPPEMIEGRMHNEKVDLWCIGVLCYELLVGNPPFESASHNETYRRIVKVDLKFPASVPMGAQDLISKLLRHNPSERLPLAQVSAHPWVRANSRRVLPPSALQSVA

For orientation: inhibition means the change of the read-out against control, counted positive when it falls. Take `O=C(Nc1ccc(COc2ccc3oc(NCCN4CCOCC4)nc3c2)cc1)Nc1ccc(Cl)c(Cl)c1`: the inhibition was found to be 5% in [1] and 74% on Aurora kinase B [2].

By pIC50 is commonly meant the IC50 on a negative log10 scale, so that one unit is a factor of ten. Regarding `O=C(Nc1ccc(CNc2nc3ccc(OCCN4CCOCC4)cc3o2)cc1)Nc1ccc(Cl)cc1Cl`, the inhibition in data set [1] worked out at 8%; at Aurora kinase B [2], 86%. For the same compound, the pIC50 on Aurora kinase B [3] is 6.15.

As for `O=C(Nc1ccc(CNc2nc3ccc(OCCN4CCOCC4)cc3o2)cc1)c1ccccc1`, at Aurora kinase B [2], the inhibition is 21%.

For `O=C(Nc1ccc(Br)cc1)Nc1ccc(CNc2nc3cc(OCCN4CCOCC4)ccc3o2)cc1`, the figures for the inhibition (in [1]; on Aurora kinase B [2]) were -6% and 35%, respectively.

Regarding `O=C(Nc1ccccc1)Nc1cccc(CNc2nc3ccc(OCCN4CCOCC4)cc3o2)c1`, at Aurora kinase B [2], the inhibition worked out at 30%.

In the case of `O=C(Nc1cccc(Cl)c1)Nc1cccc(CNc2nc3ccc(OCCN4CCOCC4)cc3o2)c1`, on Aurora kinase B [2], the inhibition entry was “inactive”.

In the case of `O=C(Nc1ccccc1CNc1nc2ccc(OCCN3CCOCC3)cc2o1)c1ccccc1`, on Aurora kinase B [2], the inhibition result was “inactive”.

As for `O=C(Nc1ccccc1)Nc1cccc(COc2ccc3nc(NCCN4CCOCC4)oc3c2)c1`, the inhibition in [1] was determined as 1%; at Aurora kinase B [2], 80%.

Regarding `O=C(Nc1ccc(Cl)cc1)Nc1ccc(CNc2nc3cc(OCCN4CCOCC4)ccc3o2)cc1`, the inhibition was 8% in [1] and 42% at Aurora kinase B [2].

As for `O=C(Nc1cccc(CNc2nc3ccc(OCCN4CCOCC4)cc3o2)c1)c1ccccc1`, the inhibition at Aurora kinase B [2] is 1%.

Regarding `O=C(Nc1ccc(Br)cc1)Nc1ccc(COc2ccc3oc(NCCN4CCOCC4)nc3c2)cc1`, the inhibition is 3% in data set [1] and 74% at Aurora kinase B [2].

A word on the GI50: it is the concentration giving 50% growth inhibition. As to `O=C(Nc1ccc(CNc2nc3ccc(OCCN4CCOCC4)cc3o2)cc1)Nc1ccc(Cl)c(Cl)c1`, the TGI entry in the data set on PC-3 is “Active”. The Activity entry with Mus musculus is recorded as “Non-toxic”. The 50% growth inhibitory concentration (GI50) in the data set on ACHN was found to be 2.6 µM; with NCI-H23, 3.4 µM; in data set [4], 8.4 µM; in data set [5], 3 µM; in data set [6] it was 4.8 µM; in the data set on MDA-MB-231 it was 5 µM. In addition, the values for the inhibition (in data set [1]; at Aurora kinase B [2]) were 24% and 88%, respectively. Further, the negative-log IC50 (pIC50) on Aurora kinase B [3] is 6.22.

On to `O=C(Nc1ccc(Cl)cc1)Nc1cccc(CNc2nc3ccc(OCCN4CCOCC4)cc3o2)c1`, for which the figures for the inhibition (in data set [1]; at Aurora kinase B [2]) were 8% and 45%, respectively.

For `O=C(Nc1ccc(Cl)cc1)Nc1ccc(CNc2nc3ccc(OCCN4CCOCC4)cc3o2)cc1`, the concentration for 50% growth inhibition (GI50) in the data set with ACHN is 2.2 µM; in the data set with NCI-H23, 4 µM; in data set [4], 5.5 µM; in [5], 4.8 µM; in data set [6] it was 6.2 µM; in the data set with MDA-MB-231 it was 7.6 µM. The values for the inhibition (in [1]; at Aurora kinase B [2]) were 5% and 66%, respectively. In addition, the negative-log IC50 (pIC50) at Aurora kinase B [3] is 4.99.

`Cc1ccc(NC(=O)Nc2ccc(CNc3nc4ccc(OCCN5CCOCC5)cc4o3)cc2)cc1`: the inhibition entry in [1] is “inactive”. At Aurora kinase B [2], the inhibition was determined as 65%.

As to `O=C(Nc1ccc(Cl)cc1)Nc1ccc(COc2ccc3oc(NCCN4CCOCC4)nc3c2)cc1`, the results for the inhibition (in data set [1]; on Aurora kinase B [2]) were 4% and 37%, respectively.

Turning to `O=C(Nc1ccc(Br)cc1)Nc1ccc(CNc2nc3ccc(OCCN4CCOCC4)cc3o2)cc1`, the inhibition result in [1] is “inactive”. For the same compound, the inhibition at Aurora kinase B [2] was 69%.

For `O=C(Nc1ccc(Br)cc1)Nc1ccc(COc2ccc3nc(NCCN4CCOCC4)oc3c2)cc1`, the inhibition entry in [1] was “inactive”. Further, the inhibition on Aurora kinase B [2] came to 55%.

Regarding `O=C(Nc1ccc(COc2ccc3nc(NCCN4CCOCC4)oc3c2)cc1)Nc1ccc(Cl)c(Cl)c1`, the inhibition in data set [1] is 2%; at Aurora kinase B [2], 70%. Further, the pIC50 on Aurora kinase B [3] is 4.31.

Consider `O=C(Nc1ccc(CNc2nc3ccc(OCCN4CCOCC4)cc3o2)cc1)Nc1cccc(Cl)c1`, for which the inhibition in data set [1] turned out to be 13%; on Aurora kinase B [2], 58%.

Turning to `COc1ccc(NC(=O)Nc2ccc(CNc3nc4ccc(OCCN5CCOCC5)cc4o3)cc2)cc1`, the inhibition in data set [1] was 10%; on Aurora kinase B [2] it was 76%.

As for `O=C(Nc1ccc(Cl)cc1)Nc1ccc(COc2ccc3nc(NCCN4CCOCC4)oc3c2)cc1`, the inhibition result in [1] is “inactive”. Further, on Aurora kinase B [2], the inhibition was found to be 94%. Further, the negative logarithm of the IC50 (pIC50) at Aurora kinase B [3] was 4.30.

As for `O=C(Nc1ccccc1)Nc1ccc(CNc2nc3ccc(OCCN4CCOCC4)cc3o2)cc1`, the inhibition in [1] was 15%; on Aurora kinase B [2] it was 40%.

As to `O=C(Nc1ccc(CNc2nc3ccc(OCCN4CCOCC4)cc3o2)cc1)Nc1cccc(F)c1`, the inhibition stood at 7% in data set [1] and 63% on Aurora kinase B [2].

Turning to `O=C(Nc1ccc(F)cc1)Nc1ccc(CNc2nc3ccc(OCCN4CCOCC4)cc3o2)cc1`, the inhibition result in [1] is “inactive”. In addition, at Aurora kinase B [2], the inhibition was found to be 34%.

(Values after ChEMBL document CHEMBL3808344, “Design and synthesis of novel benzoxazole analogs as Aurora B kinase inhibitors” (Bioorg Med Chem Lett, 2016).)
